In ChEMBL document CHEMBL3608304, “Anti-inflammatory Labdane Diterpenoids from Leonurus macranthus” (J Nat Prod, 2015):
pIC50: −log10 of the molar value.

How the values were obtained:
[1] = test system: BV-2; test: Inhibition of LPS-activated nitric oxide production in mouse BV2 cells pre-treated for 60 mins before LPS challenge for 24 hrs by Griess assay; assay type: functional, cell-based
In short: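 LPS-activated BV-2 microglial cells; NO production measured by Griess assay; indomethacin as positive control; results expressed as IC50 (μM).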

[2] = Toxicity against mouse BV2 cells assessed as effect on cell viability at 80 uM incubated for 24 hrs by MTT assay; assay type: cell-based; settings: bv-2, 24 h
[3] = test system: BV-2; test: Inhibition of LPS-activated nitric oxide production in mouse BV2 cells at 80 uM pre-treated for 60 mins before LPS challenge for 24 hrs by Griess assay; assay type: functional

Row | Compound | pIC50 [1] | Activity [2] | inhibition at 80 µM [3] [%]
1 | CC(=O)OC[C@@]1(C)[C@H](O)CC[C@]2(C)C(CCC(C)(O)CCO)=C(C)C(=O)[C@@H](O)[C@@H]12 (stereo partly drawn) | 4.27 | Non-toxic | –
2 | CC(=O)OCC[C@]1(C)CC[C@@]2(O1)[C@H](C)[C@@H](OC(C)=O)[C@@H](O)[C@H]1[C@@](C)(COC(C)=O)[C@H](OC(C)=O)CC[C@@]12C | 5.00 | Non-toxic | –
3 | CC(=O)OCC[C@]1(C)CC[C@@]2(O1)[C@H](C)C(=O)[C@@H](OC(C)=O)[C@H]1[C@@](C)(COC(C)=O)[C@H](O)CC[C@@]12C | 4.20 | Non-toxic | –
4 | CC(=O)OCC[C@]1(C)CC[C@@]2(O1)[C@H](C)[C@@H](O)C(=O)[C@H]1[C@@](C)(COC(C)=O)[C@H](O)CC[C@@]12C | 4.88 | Non-toxic | –
5 | CC(=O)OC[C@@]1(C)[C@H](OC(C)=O)CC[C@@]2(C)[C@H]1[C@H](O)C(=O)[C@@H](C)[C@]21CC[C@@](C)(CCO)O1 | 4.38 | Non-toxic | –
6 | CC(=O)OCC[C@]1(C)CC[C@@]2(O1)[C@H](C)C(=O)[C@@H](O)[C@H]1[C@@](C)(COC(C)=O)[C@H](O)CC[C@@]12C | 4.34 | Non-toxic | –
7 | COc1ccc2c(c1)c(CC(=O)O)c(C)n2C(=O)c1ccc(Cl)cc1 [INDOMETHACIN] | 4.45 | – | –
8 | CC(=O)OC[C@@]1(C)[C@H](O)CC[C@@]2(C)[C@H]1CC(=O)[C@@H](C)[C@]21CC[C@@](C)(CCO)O1 | 4.43 | Non-toxic | –
9 | CC(=O)OC[C@@]1(C)[C@H](OC(C)=O)CC[C@@]2(C)[C@H]1[C@H](OC(C)=O)C(=O)[C@@H](C)[C@]21CC[C@@](C)(CCO)O1 | 4.68 | Non-toxic | –
10 | CC(=O)O[C@@H]1C(=O)[C@@H](C)[C@]2(CC[C@@](C)(CCO)O2)[C@@]2(C)CC[C@@H](OC(C)=O)[C@](C)(CO)[C@H]12 | 4.79 | Non-toxic | –
11 | CC(=O)O[C@@H]1CC[C@]2(C)C(CCC(C)(O)CCO)=C(C)C(=O)[C@@H](O)[C@H]2[C@@]1(C)CO (stereo partly drawn) | – | – | < 50
12 | CC(=O)OC[C@@]1(C)[C@H](OC(C)=O)CC[C@]2(C)C(CCC(C)(O)CCO)=C(C)C(=O)[C@@H](OC(C)=O)[C@@H]12 (stereo partly drawn) | – | – | 50
13 | CC(=O)OCC[C@]1(C)CC[C@@]2(O1)[C@H](C)C(=O)[C@@H](OC(C)=O)[C@H]1[C@@](C)(COC(C)=O)[C@H](OC(C)=O)CC[C@@]12C | 4.32 | Non-toxic | –
14 | CC(=O)OCC[C@]1(C)CC[C@@]2(O1)[C@H](C)[C@@H](O)[C@@H](OC(C)=O)[C@H]1[C@@](C)(COC(C)=O)[C@H](OC(C)=O)CC[C@@]12C | 4.96 | Non-toxic | –
15 | CC(=O)OCCC(C)(O)CCC1=C(C)C(=O)[C@@H](OC(C)=O)[C@H]2[C@@](C)(COC(C)=O)[C@H](OC(C)=O)CC[C@]12C (stereo partly drawn) | 4.90 | Non-toxic | –
16 | CC(=O)OC[C@@]1(C)[C@H](O)CC[C@]2(C)C(CCC(C)(O)CCO)=C(C)C(=O)[C@@H](OC(C)=O)[C@@H]12 (stereo partly drawn) | – | – | < 50
